ChEMBL document CHEMBL1671641, “1,5-benzodiazepines, a novel class of hepatitis C virus polymerase nonnucleoside inhibitors” (Antimicrob Agents Chemother, 2008)

Columns and labels:
Hepatitis C virus [1] = assay: Inhibition of Hepatitis C virus 1b J4 recombinant NS5B Cdelta 21 RNA dependent RNA polymerase overexpressed in Escherichia coli BL21 (DE3) by RdRp primer-dependent transcription assay; set-up: species or system Hepatitis C virus subtype 1b
MT4 [2] = assay: Cytotoxicity against LTR-Luc transfected human MT4 cells […] after 3 days by ATPLite assay; assay type: cell-based; details: mt4, 72 h, 72 h
Hepatitis C virus [3] = assay: Inhibition of Hepatitis C virus 1b J4 recombinant NS5B Cdelta 21 RNA dependent RNA polymerase overexpressed in Escherichia coli BL21 (DE3) assessed as [alpha-33P]UTP incorporation by RdRp primer-independent transcription assay; set-up: species or system Hepatitis C virus subtype 1b
Outline: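 De novo (primer-independent) RdRp assay: 190 nM NS5BΔ21 (1b J4) with 86 nM HCV 3′ UTR template RNA, 0.5 mM each ATP/GTP/CTP, 10 μM UTP plus [α-³³P]UTP, in 20 mM Tris-HCl pH 7.5, 1 mM DTT, 5 mM MgCl₂, 20 mM NaCl. Incubated 2 h at room temperature, stopped with EDTA/tRNA, TCA-precipitated on filters, and scintillation-counted. Quadruplicate.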

[4] = Cytotoxicity against CMV-Luc transfected human HuH7 cells after 5 days; assay type: cell-based, Huh-7; details: huh-7, 120 h, 120 h
[5] = Cytotoxicity against human HuH7 cells after 5 days by resazurin assay; assay type: cell-based, Huh-7; details: huh-7, 120 h, 120 h
Outline: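 Subconfluent HCV 1b subgenomic replicon cells, 500 per well and grown without G418, were incubated for 5 days with eight serial fourfold compound dilutions. Viability was read by resazurin. Values are means ± SD from two to eight independent experiments in quadruplicate.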

MT4 [6] = assay: Cytotoxicity against human MT4 cells after 3 days by ATPLite assay; assay type: cell-based; details: mt4, 72 h, 72 h
Outline: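 MT4 cells, 5,000 per well, were incubated 3 days at 37°C with eight serial fourfold compound dilutions. Cytotoxicity was read as intracellular ATP by ATPlite 1step luminescence. Values are means ± SD from two to eight independent experiments in quadruplicate.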

HepG2 = assay: Cytotoxicity against human HepG2 cells after 72 hrs by resazurin assay; assay type: cell-based; details: hepg2, 72 h, 72 h
Outline: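 Cells were tested against eight serial fourfold dilutions for 72 h, at 3,000 cells/well for HEK293T and 4,000 cells/well for HepG2. Viability was read by resazurin staining. Values are means ± SD from two to eight independent experiments in quadruplicate.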

Hepatitis C virus [7] = assay: Antiviral activity against Hepatitis C virus 1b infected in human HuH7 cells assessed as inhibition of viral replication after 3 days by luciferase reporter assay; assay type: functional, organism-based, Hepacivirus hominis, genotype 1b, Huh-7; details: huh-7
Outline: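 HCV 1b subgenomic luciferase reporter replicon (clone ET) cells, 2,500 per well, were exposed to a nine-point 1/4 dilution series for 3 days. Replication was read as luciferase activity. Values are means ± SD from 2 to 23 independent experiments run in quadruplicate.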

Hepatitis C virus [8] = assay: Antiviral activity against Hepatitis C virus infected in cells assessed as log reduction in viral RNA level from baseline at 4500 mg administered BID for 14 days by Replicon Assays; assay type: functional, Hepacivirus hominis
Hepatitis C virus [9] = assay: Antiviral activity against Hepatitis C virus infected in cells assessed as log reduction in viral RNA level at 800 mg administered BID for 10 days; assay type: functional, Hepacivirus hominis

## CC(=O)N1c2cccc(O)c2NC2=C(C(=O)CC(C)(C)C2)C1c1ccc(OCc2ccccc2)cc1Cl (single isomer, unassigned; 7b)
Hepatitis C virus [1]
  IC50: 12.5 µM
MT4 [2]
  CC50: 14.4 µM
Hepatitis C virus [3]
  IC50: 18.5 µM
[4]
  CC50: 10.1 µM
[5]
  CC50: 23.8 µM
MT4 [6]
  CC50: 38.4 µM
HepG2
  CC50: > 25 µM
Hepatitis C virus [7]
  EC50: 2.1 µM

## [N-]=[N+]=N[C@]1(CO)O[C@@H](n2ccc(N)nc2=O)[C@H](O)[C@@H]1O [4'-AZIDOCYTIDINE]
Hepatitis C virus [8]
  FC: 3.7

## CC1CCC(C(=O)N(c2cc(-c3ccccc3)sc2C(=O)[O-])C2CCC(O)CC2)CC1.[Na+] (stereo not given) [VCH-759]
Hepatitis C virus [9]
  FC: 2.5
